The target of assay [1] is T1, Cannabinoid receptor 1 (Homo sapiens, UniProt P21554). The assay is described as follows: Antagonist activity at human CB1 receptor stably expressed in RD-HGA16 cells assessed as inhibition of CP55,940-induced calcium mobilization after 15 mins by FLIPR assay. It counts as functional, cell-based. A general note: Calcium assays in cells follow changes in intracellular calcium, usually with a dye or a luminescent sensor.

For assay [2], the target named is T1, Cannabinoid receptor 1. The assay is described as follows: Agonist activity at human CB1 receptor stably expressed in RD-HGA16 cells assessed as calcium mobilization at 10000 nM after 15 mins by FLIPR assay relative to CP55,940. It is filed as functional, cell-based. The method, boiled down:
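Cells plated at 25 000/well the day before in Ham's F12 with 10% FBS, then loaded 45 min at 37 °C with Calcium 5 dye in HBSS/20 mM HEPES/2.5 mM probenecid, pH 7.4. Vehicle pretreatment for 15 min at 37 °C; test compound added on-line, fluorescence read every 1 s over 90 s.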

The target in assay [3] is T2, Cannabinoid receptor 2 (Homo sapiens, UniProt P34972). In words: Antagonist activity at human CB2 receptor stably expressed in CHO-RD-HGA16 cells assessed as inhibition of CP55,940-induced calcium mobilization at 10000 nM after 15 mins by FLIPR assay. It counts as functional, cell-based.
Assay [4] addresses T2, Cannabinoid receptor 2. In words: Antagonist activity at human CB2 receptor stably expressed in CHO-RD-HGA16 cells assessed as inhibition of CP55,940-induced calcium mobilization after 15 mins by FLIPR assay. It is filed as functional, cell-based.
For assay [5], the target named is T1, Cannabinoid receptor 1. In words: Displacement of [3H]CP55,940 from human CB1 receptor expressed in HEK293 cells after 1 hr by scintillation counting. It is filed as cell-based. (Displacement assays read how much labelled ligand stays bound in the presence of the test substance.)
Assay [6] concerns the target T1, Cannabinoid receptor 1. In words: Displacement of [3H]CP55,940 from human CB1 receptor expressed in HEK293 cells after 1 hr by scintillation counting relative to control. It is filed as cell-based.
The target in assay [7] is T1, Cannabinoid receptor 1. In words: Allosteric modulation at human CB1 receptor stably expressed in RD-HGA16 cells assessed as inhibition of CP55,940-induced calcium mobilization after 15 mins by FLIPR assay. It is filed as functional, cell-based. The method, boiled down: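 Cells plated the day before at 25 000/well and loaded 45 min at 37 °C with Calcium 5 dye in HBSS/20 mM HEPES/2.5 mM probenecid, pH 7.4. Fluorescence was read every 1 s for 90 s.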

pEC50, pIC50: −log10 of the molar value. Bounds are passed on as bounds.

The source of these data is ChEMBL document CHEMBL3351332 (J Med Chem, 2014).

T1 sequence (P21554 whole entry): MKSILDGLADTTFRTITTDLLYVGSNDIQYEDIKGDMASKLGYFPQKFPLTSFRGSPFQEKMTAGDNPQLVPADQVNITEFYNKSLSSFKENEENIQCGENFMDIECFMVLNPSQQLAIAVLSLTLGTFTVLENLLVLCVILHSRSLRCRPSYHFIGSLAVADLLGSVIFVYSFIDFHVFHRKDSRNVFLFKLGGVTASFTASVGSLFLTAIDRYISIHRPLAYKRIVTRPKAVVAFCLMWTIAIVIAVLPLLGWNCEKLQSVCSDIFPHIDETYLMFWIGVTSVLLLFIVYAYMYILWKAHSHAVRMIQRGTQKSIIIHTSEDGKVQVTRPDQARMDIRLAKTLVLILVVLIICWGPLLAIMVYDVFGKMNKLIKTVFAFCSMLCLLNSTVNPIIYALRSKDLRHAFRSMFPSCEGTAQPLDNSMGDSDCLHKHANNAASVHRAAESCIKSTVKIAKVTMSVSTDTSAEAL
T2 sequence (P34972 whole entry): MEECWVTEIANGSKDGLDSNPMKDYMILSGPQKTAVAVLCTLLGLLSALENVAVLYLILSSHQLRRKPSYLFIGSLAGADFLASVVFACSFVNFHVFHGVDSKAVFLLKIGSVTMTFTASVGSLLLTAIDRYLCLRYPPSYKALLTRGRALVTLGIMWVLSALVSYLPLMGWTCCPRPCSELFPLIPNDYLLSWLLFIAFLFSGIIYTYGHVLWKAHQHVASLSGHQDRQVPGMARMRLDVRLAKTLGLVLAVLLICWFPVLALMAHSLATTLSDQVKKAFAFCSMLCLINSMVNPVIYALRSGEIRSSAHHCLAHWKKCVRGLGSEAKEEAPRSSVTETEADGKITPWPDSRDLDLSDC

Consider `CCCCN(CCCC)c1cccc(-c2cccc(NC(=O)Nc3ccc(Cl)cc3)c2)n1`, for which the negative logarithm of the IC50 (pIC50) on Cannabinoid receptor 1 [1] is 6.16. In addition, on Cannabinoid receptor 1 [2], the Activity was less than 15%. For the same compound, the inhibition at Cannabinoid receptor 2 [3] is less than 35%.
For `CN(C)c1ccc(NC(=O)Nc2cccc(-c3cccc(N4CCCC4)n3)c2)cc1` the same measures were 5.79, less than 15% and less than 35%.
The matching figures for `Cc1cccc(C)c1NC(=O)Nc1cccc(-c2cccc(N3CCCC3)n2)c1`: less than 5.00, less than 15% and less than 35%.
For the compound `O=C(Nc1ccc([N+](=O)[O-])cc1)Nc1cccc(-c2cccc(N3CCCC3)n2)c1`, on Cannabinoid receptor 1 [1], the negative-log IC50 (pIC50) was 7.00. In addition, the Activity on Cannabinoid receptor 1 [2] was 27.9%. For the same compound, the inhibition at Cannabinoid receptor 2 [3] is less than 35%.
As to `Cc1ccc(NC(=O)Nc2cccc(-c3cccc(N4CCCC4)n3)c2)cc1`, the pIC50 on Cannabinoid receptor 1 [1] was 6.69. Further, the Activity on Cannabinoid receptor 1 [2] was less than 15%. On Cannabinoid receptor 2 [3], the inhibition is less than 35%.
For the compound `O=C(Nc1cccc(-c2cccc(N3CCCC3)n2)c1)Nc1ccc(Cl)c(Cl)c1`, the pIC50 on Cannabinoid receptor 1 [1] is 6.79; on Cannabinoid receptor 2 [4], less than 5.00. In addition, the Activity at Cannabinoid receptor 1 [2] is less than 15%.
On to `O=C(Nc1ccc(Br)cc1)Nc1cccc(-c2cccc(N3CCCC3)n2)c1`, for which the pIC50 on Cannabinoid receptor 1 [1] was 7.01. Also, on Cannabinoid receptor 1 [2], the Activity was less than 15%. Moreover, at Cannabinoid receptor 2 [3], the inhibition was less than 35%.
The matching figures for `O=C(Nc1cccc(-c2cccc(N3CCCC3)n2)c1)Nc1cccc2ccccc12`: less than 5.00, less than 15% and less than 35%.
With `CCCN(C)c1cccc(-c2cccc(NC(=O)Nc3ccc(Cl)cc3)c2)n1`, at Cannabinoid receptor 1 [1], the negative-log IC50 (pIC50) is 6.81. Moreover, the Activity at Cannabinoid receptor 1 [2] is less than 15%. Moreover, the inhibition on Cannabinoid receptor 2 [3] was less than 35%.
The matching figures for `CNc1cccc(-c2cccc(NC(=O)Nc3ccc(Cl)cc3)c2)n1`: 6.50, less than 15% and less than 35%.
Turning to `O=C(Nc1ccc(F)cc1)Nc1cccc(-c2cccc(N3CCCC3)n2)c1`, the negative logarithm of the IC50 (pIC50) on Cannabinoid receptor 1 [1] was 7.49. Also, the Activity on Cannabinoid receptor 1 [2] came to 23.2%. Further, at Cannabinoid receptor 2 [3], the inhibition is less than 35%. The same compound had a pEC50 at Cannabinoid receptor 1 [5] of 6.68. This compound registered an Emax at Cannabinoid receptor 1 [6] of 172%.
As to `CC(=O)Nc1cccc(-c2cccc(NC(=O)Nc3ccc(Cl)cc3)c2)n1`, the negative logarithm of the IC50 (pIC50) was 6.60 at Cannabinoid receptor 1 [1] and 5.29 on Cannabinoid receptor 2 [4]. The Activity on Cannabinoid receptor 1 [2] turned out to be 47%.
As for `N#Cc1ccc(NC(=O)Nc2cccc(-c3cccc(N4CCCC4)n3)c2)cc1`, the pIC50 on Cannabinoid receptor 1 [1] was 7.48; on Cannabinoid receptor 2 [4] it was less than 5.00. Further, the figures for the Activity at Cannabinoid receptor 1 [2] and at Cannabinoid receptor 1 [7] were 30% and “Dose-dependent effect”, respectively. The negative-log EC50 (pEC50) at Cannabinoid receptor 1 [5] is 7.26. The compound also returned a maximum response (Emax) on Cannabinoid receptor 1 [6] of 172%.
On to `CCCCN(C)c1cccc(-c2cccc(NC(=O)Nc3ccc(Cl)cc3)c2)n1`, for which, on Cannabinoid receptor 1 [1], the negative logarithm of the IC50 (pIC50) was 6.98. Also, the Activity on Cannabinoid receptor 1 [2] was found to be 22.1%. On Cannabinoid receptor 2 [3], the inhibition is less than 35%.
With `CCN(CC)c1cccc(-c2cccc(NC(=O)Nc3ccc(Cl)cc3)c2)n1`, the negative-log IC50 (pIC50) on Cannabinoid receptor 1 [1] is 6.90. The Activity at Cannabinoid receptor 1 [2] is less than 15%. The inhibition at Cannabinoid receptor 2 [3] was less than 35%.
In the case of `COc1cc(NC(=O)Nc2cccc(-c3cccc(N4CCCC4)n3)c2)cc(OC)c1OC`, the negative logarithm of the IC50 (pIC50) at Cannabinoid receptor 1 [1] and at Cannabinoid receptor 2 [4] was less than 5.00 in each case. Also, on Cannabinoid receptor 1 [2], the Activity is less than 15%.
For `O=C(Nc1cccc(-c2cccc(N3CCCC3)n2)c1)Nc1ccc2c(c1)OCO2`, the pIC50 at Cannabinoid receptor 1 [1] was 6.51. Further, the Activity on Cannabinoid receptor 1 [2] was less than 15%. Further, at Cannabinoid receptor 2 [3], the inhibition was less than 35%.
For `CCNc1cccc(-c2cccc(NC(=O)Nc3ccc(Cl)cc3)c2)n1` the same measures were 6.74, less than 15% and less than 35%.
For `Cc1cc(C)cc(NC(=O)Nc2cccc(-c3cccc(N4CCCC4)n3)c2)c1` the same measures were 5.73, less than 15% and less than 35%.
In the case of `O=C(Nc1cc(Cl)cc(Cl)c1)Nc1cccc(-c2cccc(N3CCCC3)n2)c1`, the values for the negative-log IC50 (pIC50) on Cannabinoid receptor 1 [1] and at Cannabinoid receptor 2 [4] were 6.15 and less than 5.00, respectively. For the same compound, the Activity on Cannabinoid receptor 1 [2] is 22.2%.
`CCCCCCNc1cccc(-c2cccc(NC(=O)Nc3ccc(Cl)cc3)c2)n1`: the pIC50 at Cannabinoid receptor 1 [1] was 5.87. Also, the Activity on Cannabinoid receptor 1 [2] was less than 15%. Also, the inhibition at Cannabinoid receptor 2 [3] is less than 35%.
With `CCCN(CCC)c1cccc(-c2cccc(NC(=O)Nc3ccc(Cl)cc3)c2)n1`, at Cannabinoid receptor 1 [1], the negative-log IC50 (pIC50) was 6.43. Also, at Cannabinoid receptor 1 [2], the Activity amounted to 29%. Further, the inhibition at Cannabinoid receptor 2 [3] was less than 35%.
Turning to `O=C(Nc1ccc(Cl)cc1)Nc1cccc(-c2cccc(N3CCCC3)n2)c1`, the inhibition result on Cannabinoid receptor 1 [1] is “Dose-dependent effect”. The Activity at Cannabinoid receptor 1 [2] came out at 28.2%. Besides, the pIC50 on Cannabinoid receptor 2 [4] was less than 5.00. At Cannabinoid receptor 1 [6], the maximal response (Emax) amounted to 174%.
Consider `O=C(Nc1ccccc1)Nc1cccc(-c2cccc(N3CCCC3)n2)c1`, for which the negative-log IC50 (pIC50) at Cannabinoid receptor 1 [1] is 6.78. Besides, the Activity on Cannabinoid receptor 1 [2] is less than 15%. The inhibition at Cannabinoid receptor 2 [3] is less than 35%.
For `CCCNc1cccc(-c2cccc(NC(=O)Nc3ccc(Cl)cc3)c2)n1` the same measures were 6.51, 19.6% and less than 35%.
Consider `CCc1ccccc1NC(=O)Nc1cccc(-c2cccc(N3CCCC3)n2)c1`, for which the negative-log IC50 (pIC50) on Cannabinoid receptor 1 [1] was less than 5.00. Besides, the Activity on Cannabinoid receptor 1 [2] was less than 15%. For the same compound, the inhibition at Cannabinoid receptor 2 [3] is less than 35%.
The matching figures for `COc1ccc(NC(=O)Nc2cccc(-c3cccc(N4CCCC4)n3)c2)cc1`: 6.72, less than 15% and less than 35%.
Regarding `CCc1c(C(=O)NCCc2ccc(N3CCCCC3)cc2)[nH]c2ccc(Cl)cc12`, on Cannabinoid receptor 1 [1], the inhibition entry was “Dose-dependent effect”.
`O=C(Nc1ccc(Cl)nc1)Nc1cccc(-c2cccc(N3CCCC3)n2)c1`: the pIC50 on Cannabinoid receptor 1 [1] is 6.87. Further, the Activity at Cannabinoid receptor 1 [2] was less than 15%. The inhibition at Cannabinoid receptor 2 [3] is less than 35%. The compound further gave a pEC50 on Cannabinoid receptor 1 [5] of 6.39. Moreover, the Emax on Cannabinoid receptor 1 [6] came out at 196%.
`CC(C)c1ccccc1NC(=O)Nc1cccc(-c2cccc(N3CCCC3)n2)c1`: at Cannabinoid receptor 1 [1], the pIC50 was less than 5.00. Also, the Activity on Cannabinoid receptor 1 [2] was less than 15%. In addition, the inhibition on Cannabinoid receptor 2 [3] was less than 35%.
On to `CCCCCNc1cccc(-c2cccc(NC(=O)Nc3ccc(Cl)cc3)c2)n1`, for which the pIC50 on Cannabinoid receptor 1 [1] was 6.06. In addition, the Activity on Cannabinoid receptor 1 [2] was less than 15%. In addition, the inhibition at Cannabinoid receptor 2 [3] is less than 35%.
The matching figures for `CCN(C)c1cccc(-c2cccc(NC(=O)Nc3ccc(Cl)cc3)c2)n1`: 7.27, less than 15% and less than 35%.
The matching figures for `O=C(Nc1cccc(Cl)c1)Nc1cccc(-c2cccc(N3CCCC3)n2)c1`: 6.64, 19.6% and less than 35%.
For the compound `O=C(Nc1ccc(Cl)cc1)Nc1cccc(-c2cccc(NC3CCCC3)n2)c1`, the pIC50 on Cannabinoid receptor 1 [1] is 6.30; on Cannabinoid receptor 2 [4] it was less than 5.00. The Activity on Cannabinoid receptor 1 [2] stood at 35%.
`O=C(Nc1cccc(-c2cccc(N3CCCC3)n2)c1)Nc1ccc2ccccc2c1`: on Cannabinoid receptor 1 [1], the pIC50 was 6.05. Further, at Cannabinoid receptor 1 [2], the Activity was less than 15%. At Cannabinoid receptor 2 [3], the inhibition is less than 35%.
For `CN(C)c1cccc(-c2cccc(NC(=O)Nc3ccc(Cl)cc3)c2)n1`, the pIC50 on Cannabinoid receptor 1 [1] was 7.56. In addition, the Activity at Cannabinoid receptor 1 [2] was less than 15%; at Cannabinoid receptor 1 [7], “Dose-dependent effect”. In addition, the inhibition on Cannabinoid receptor 2 [3] was less than 35%. The compound also had a negative-log EC50 (pEC50) at Cannabinoid receptor 1 [5] of 6.18. In addition, the Emax on Cannabinoid receptor 1 [6] turned out to be 184%.
As to `O=C(Nc1ccc(Cl)cc1)Nc1cccc(-c2cccc(N3CCCCC3)n2)c1`, the pIC50 was 7.02 on Cannabinoid receptor 1 [1] and less than 5.00 at Cannabinoid receptor 2 [4]. At Cannabinoid receptor 1 [2], the Activity stood at 35%. The same compound came in with an Emax at Cannabinoid receptor 1 [6] of 132%.
As for `CCCCNc1cccc(-c2cccc(NC(=O)Nc3ccc(Cl)cc3)c2)n1`, the pIC50 on Cannabinoid receptor 1 [1] is 7.03. Moreover, the Activity on Cannabinoid receptor 1 [2] was determined as 26.5%. For the same compound, the inhibition on Cannabinoid receptor 2 [3] is less than 35%. The pEC50 on Cannabinoid receptor 1 [5] was 5.82. Moreover, at Cannabinoid receptor 1 [6], the maximal response (Emax) is 161%.

As usually defined, the pIC50 is −log10 of the IC50, conventionally taken in molar units. For orientation: inhibition means the relative decrease from the control value, in per cent. Broadly, the pEC50 is the negative decadic logarithm of the EC50, by convention in mol/L. Read a high pEC50 as a small EC50. As usually defined, the Emax is the size of the effect at its maximum, as opposed to the concentration needed.
